From ChEMBL document CHEMBL1144849, “Latrunculin A and its C-17-O-carbamates inhibit prostate tumor cell invasion and HIF-1 activation in breast tumor cells” (J Nat Prod, 2008)
Activity calls are given as the source filed them. The rule behind the calls is not given here.

Columns and labels:
PC-3M [1] = assay: Antimetastatic activity in human PC3M cells expressing calcitonin assessed as decreased cell disaggregation by spheroid disaggregation assay; format: functional, cell-based
How it was run: (§1)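 Spheroids grown from PC-3M-CT+ single-cell suspension (5×10^4/mL, serum-free RPMI 1640) on low-attachment plates rocked at 37 °C for 2 days, reaching 150–300 μm (~4×10^4 cells). One spheroid per ECM-coated well in serum-free medium, t=0 set at 1 h after plating. Photographed, cultured 48 h at 37 °C, fixed, Diff-Quik stained, migration diameter measured by micrometer minus initial diameter. Reported as percent increase in surface area.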

PC-3M [2] = assay: Antimetastatic activity in human PC3M cells expressing calcitonin assessed as decreased cell migration by spheroid disaggregation assay; format: functional, cell-based; how it was run: as §1
[3] = target: T1, Hypoxia inducible factors; HIF-1-alpha, HIF-2-alpha (Homo sapiens, UniProt Q16665+Q99814); assay: Inhibition of hypoxia-induced HIF1 activation in human T47D cells at 30 uM by cell based reporter gene assay
How it was run: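 Transfected T47D luciferase reporter assay. Compound-treated cells exposed to hypoxia (5% CO2/1% O2/94% N2), normoxia, or 10 μM 1,10-phenanthroline as hypoxia mimetic, then luciferase activity read. Constitutive pGL3 control reporter run alongside.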

T47D = assay: Cell viability in human T47D cells at 30 uM by SRB method; format: functional
How it was run: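 T47D cells in DMEM/F12 with 10% FCS plated at 30,000/well and left overnight at 37 °C. Compound added, 30 min preincubation, then 16 h (or 48 h) treatment at 37 °C, hypoxic (1% O2) or normoxic.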

PC-3M [4] = assay: Antimetastatic activity in human PC3M cells expressing calcitonin assessed as shrinkage of actin fibers at 50 nM by Matrigel barrier assay; format: functional, cell-based
PC-3M [5] = assay: Antimetastatic activity in human PC3M cells expressing calcitonin assessed as inhibition calcitonin-induced invasion at 100 nM by Matrigel barrier assay; format: functional, cell-based
How it was run: (§2)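 PC-3M-CT+ cells serum-starved 24 h, then 25×10³ cells seeded in the upper insert of Matrigel invasion chambers. Lower chamber held 90% basal RPMI plus 10% conditioned medium from cells expressing active Gαs. After 24 h, non-invaders were removed and the insert underside stained with Diff Quick. Cells counted in ≥6 fields at 100×, corrected for growth rate. Triplicate, repeated twice, mean ± SEM.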

PC-3M [6] = assay: Antimetastatic activity in human PC3M cells expressing calcitonin assessed as inhibition of invasion at 100 nM by Matrigel barrier assay; format: functional, cell-based; how it was run: as §2
PC-3M [7] = assay: Antimetastatic activity in human PC3M cells expressing calcitonin assessed as inhibition calcitonin-induced reorganization of actin fibers at 50 nM by Matrigel barrier assay; format: functional, cell-based
[8] = Cytotoxicity against human PC3M cells; format: functional, PC-3M
[9] = Antimetastatic activity in human PC3M cells expressing calcitonin assessed as decreased cell disaggregation at 500 nM by spheroid disaggregation assay relative to control; format: functional, PC-3M
How it was run: (§3)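 Single PC-3M-CT+ spheroids (150–300 μm, ~4×10⁴ cells, grown 2 days on a rocking shaker in serum-free RPMI) placed on ECM-coated wells in serum-free medium. t = 0 set 1 h after plating. Cultured 48 h at 37 °C, then fixed and Diff-Quik stained. Migration diameter measured by micrometer minus initial spheroid diameter. Reported as average percent increase in surface area.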

[10] = Antimetastatic activity in human PC3M cells expressing calcitonin assessed as decreased cell migration at 500 nM by spheroid disintegration assay relative to control; format: functional, PC-3M; how it was run: as §3
[11] = target: T1, Hypoxia inducible factors; HIF-1-alpha, HIF-2-alpha; assay: Inhibition of hypoxia-induced HIF1 activation in human T47D cells by cell based reporter gene assay
How it was run: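 T47D cells transfected with an HIF-1 luciferase reporter, treated with compound and exposed to hypoxia (5% CO₂/1% O₂/94% N₂) versus normoxia (5% CO₂/95% air). Luciferase activity measured.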

[12] = target: T1, Hypoxia inducible factors; HIF-1-alpha, HIF-2-alpha; assay: Inhibition of 1,10-phenanthroline-induced HIF1 activation in human T47D cells by cell based reporter gene assay
How it was run: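 T47D cells transfected with an HIF-1 luciferase reporter, treated with compound and stimulated with 10 μM 1,10-phenanthroline as a hypoxia mimetic. Luciferase activity measured.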

Row | SMILES | Activity (PC-3M [1]) | Activity (PC-3M [2]) | inhibition [3] | Activity (T47D) | Activity (PC-3M [4]) | Activity (PC-3M [5]) | Activity (PC-3M [6]) | Activity (PC-3M [7]) | Activity [8] | Fold change [9] | Fold change [10] | IC50 [11] | IC50 [12]
1 | C/C1=C/C(=O)O[C@@H]2C[C@@H](CC[C@H](C)/C=C\C=C\CC1)O[C@@](OC(=O)Nc1ccccc1)([C@@H]1CSC(=O)N1)C2 | Dose-dependent effect | Dose-dependent effect | < 50% | <20% | – | – | – | – | – | – | – | – | –
2 | C/C1=C/C(=O)O[C@@H]2C[C@@H](CC[C@H](C)/C=C\C=C\CC1)O[C@@](OC(=O)NCCCl)([C@@H]1CSC(=O)N1)C2 | inactive | inactive | < 50% | <20% | – | – | – | – | – | – | – | – | –
3 | C/C1=C/C(=O)O[C@@H]2C[C@@H](CC[C@H](C)/C=C\C=C\CC1)O[C@@](O)([C@@H]1CSC(=O)N1)C2 [LATRUNCULIN A] | – | – | – | <20% | Active | Active | Active | Active | 500 nM | 3 | 3 | 6.7 µM | 25 µM
4 | C/C1=C/C(=O)O[C@@H]2C[C@@H](CC[C@H](C)/C=C\C=C\CC1)O[C@@](OC(=O)NCc1ccccc1)([C@@H]1CSC(=O)N1)C2 | Dose-dependent effect | Dose-dependent effect | – | <20% | – | – | – | – | – | – | – | 29 µM | –
5 | C/C1=C/C(=O)O[C@@H]2C[C@@H](CC[C@H](C)/C=C\C=C\CC1)O[C@@](OC(=O)NCCCCl)([C@@H]1CSC(=O)N1)C2 | Dose-dependent effect | Dose-dependent effect | < 50% | <20% | – | – | – | – | – | – | – | – | –
6 | C/C1=C/C(=O)O[C@@H]2C[C@@H](CC[C@H](C)/C=C\C=C\CC1)O[C@@](OC(=O)NCCBr)([C@@H]1CSC(=O)N1)C2 | inactive | inactive | < 50% | <20% | – | – | – | – | – | – | – | – | –
